Screening data (PubChem BioAssay)
DAGLB inh: blocks human DAGLB lipase activity; Q8NCG7; HEK293T DAGLB membrane lysate, EnzChek fluorogenic substrate; inhibition, % at 5.17 µM; 0.059% of 340,000 active; AID 504411; in the data active means inhibition above about 34%;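 further: 0% = enzyme with vehicle and 100% = wells lacking enzyme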
Arr AP2 block: human beta-arrestin and AP2 interaction inhibition; 0.31% of 340,000 active; inhibition, % at 10 µM; FITC-arrestin peptide / GST-AP2 beads, flow cytometry; AP2 beta2 appendage carries R879A mutation;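 active means inhibition above a set limit, near 3 SD of compounds lacking own fluorescence, cut at about 54% in these data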;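 further: plate controls were DMSO wells for no effect and 5 µM unlabelled arrestin peptide for full effect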
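System: GST-AP2 R879A glutathione beads | Also added: FITC-arrestin peptide, 50 nM | Times: 12 min plus 1 h, RT | Signal: Bead flow cytometry, FITC channel | Buffer or medium: PBS with 0.05% Tween 20 and 0.1% BSA | Read-out basis: Percent drop in bead-associated FITC signal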
HTR5A ag: HTR5A agonism, opioid heterodimer counter-screen; P47898; HTR5A agonist assay, luminescence, cell-based; activation, % at 9.3 µM; 0.61% of 340,000 active; AID 504692; in the data active means activation mostly above about 9.5%, no sharp cut-off; inactive means mostly below about 7.6%;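 further: 0% = cells with vehicle only and 100% = reference agonist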
Target sequence (P47898 whole entry, looked up): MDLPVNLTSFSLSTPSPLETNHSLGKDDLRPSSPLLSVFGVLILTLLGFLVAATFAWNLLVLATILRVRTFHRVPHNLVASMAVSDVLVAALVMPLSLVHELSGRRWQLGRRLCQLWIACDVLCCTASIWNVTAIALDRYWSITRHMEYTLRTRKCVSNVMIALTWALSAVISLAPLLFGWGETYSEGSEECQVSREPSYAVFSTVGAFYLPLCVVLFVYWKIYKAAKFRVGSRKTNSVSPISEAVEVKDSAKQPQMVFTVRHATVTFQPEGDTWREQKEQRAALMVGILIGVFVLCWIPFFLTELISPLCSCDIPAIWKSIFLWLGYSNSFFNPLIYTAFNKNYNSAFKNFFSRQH
HTR5A inv ctr: HTR5A inverse agonism, opioid heterodimer counter-screen. P47898. HTR5A cell line, luminescence. inhibition, % at 9.3 µM. 0.083% of 340,000 active. AID 504634; in the data active means inhibition mostly above about 23%, no sharp cut-off; inactive means mostly below about 18%;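 further: 0% = cells with DMSO and 100% = no-cell wells with DMSO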
MOR-DOR inv ag: mu-delta opioid heterodimer inverse agonism; cell-based MOR-DOR heterodimer luminescence; inhibition, % at 9.3 µM; P35372+P41143; 0.21% of 340,000 active; in the data active means inhibition above about 22%, passing the limit was not always enough;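 further: 0% = cells with DMSO and 100% = wells without cells with DMSO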
OPRM1-OPRD1 ag: agonists of human mu-delta opioid receptor heterodimerization; P35372+P41143; cells, OPRM1-OPRD1 heterodimerization, luminescence; activation, % at 9.3 µM; 0.3% of 340,000 active; in the data active means activation above about 18%;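 further: 0% = vehicle-treated cells and 100% = reference agonist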
OPRM1-D1 inv cf: OPRM1-OPRD1 heterodimer inverse agonism, confirmation; cells expressing OPRM1/OPRD1 heterodimer, luminescence; AID 504900; 20% of 580 active; shares compounds with MOR-DOR inv ag; inhibition, % at 9.3 µM; in the data active means inhibition above about 32%;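 further: 0% = cells with DMSO and 100% = wells lacking cells with DMSO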
HTR5A inv ctr2: inverse agonist of human HTR5A in OPRM1-OPRD1 counter-screen | inhibition, % at 9.3 µM | HTR5A-expressing cells, luminescence, inverse agonism | shares compounds with MOR-DOR inv ag | 580 tested, under 10 active; call rule not given here;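 further: 0% = cells with DMSO and 100% = no-cell wells with DMSO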
An asterisk follows results filed as active; i = inactive; . = no result shown. Compounds with a hit are over-represented: about 1.4% of the library has one in this group of screens.

SMILES	DAGLB inh	Arr AP2 block	HTR5A ag	HTR5A inv ctr	MOR-DOR inv ag	OPRM1-OPRD1 ag	OPRM1-D1 inv cf	HTR5A inv ctr2
Cc1cccc(OCCN2C(=O)C(=O)c3cc(C)ccc32)c1	3.5	-3.6	6.3	20.1	29.6*	-5.7	-6.5	-16.0
COc1ccc(S(=O)(=O)N2CCCOC2CNC(=O)C(=O)NCc2ccccc2C)cc1 (stereo unspecified)	-3.3	.	.	.	.	.	.	.
Cc1c(N=C2C(=O)Nc3ccccc32)c(=O)n(-c2ccccc2)n1C	0.4	6.4	-6.2	17.5	52.1*	-10.1	41.7*	23.0
Cc1ccc(C(=O)OCC(=O)c2ccc(S(=O)(=O)N3CCCCC3)cc2)o1	-0.3	0.8	-6.7	20.1	52.5*	-8.1	i	-10.7
CC(NC(=O)COc1ccccc1)C(=O)OCC(=O)c1cc2ccccc2o1 (stereo unspecified)	-0.8	-6.5	-7.4	23.5	71.0*	-13.2	-15.9	2.1
O=C1C(=O)N(CCS(=O)(=O)c2ccccc2)c2ccccc21	2.1	7.5	-1.4	11.8	58.3*	-11.7	i	-13.6
O=c1c2c3c(sc2n2cnnc2n1Cc1ccccc1)CN(Cc1ccccc1)CC3	3.8	-1.0	-7.5	22.0	33.7*	-6.2	-37.2	-27.0
CC(=O)N(/N=C1\Sc2ccccc2C1=O)c1cccc(C)c1	3.5	1.1	-14.1	30.9	53.3*	-10.8	44.4*	-6.7
Cc1ccc(C)c(S(=O)(=O)N=Nc2c(O)[nH]c3ccccc23)c1	2.0	-7.4	-8.4	23.3	45.8*	-8.3	18.6	8.6
CN(C)CCC(=O)N1C/C(=C/c2ccccc2)C(=O)/C(=C\c2ccccc2)C1	-2.3	-3.1	-6.3	24.6	42.9*	-8.3	21.0	16.0
CCS(=O)(=O)N1Cc2ccccc2CC1C(=O)Nc1cccc(OC)c1 (stereo unspecified)	0.0	-7.3	0.0	0.1	13.3	-2.8	.	.
Cc1ccc([C@@H]2C[C@H]3[C@@H](CN2S(=O)(=O)c2ccc(C)cc2)C(=O)C[C@@H](c2ccc(Cl)cc2)N3S(=O)(=O)c2ccccc2C)cc1	-12.5	.	.	.	.	.	.	.
O=C(COC(=O)CN1C(=O)C(=O)c2ccccc21)OCN1C(=O)c2ccccc2C1=O	-0.7	0.1	-0.5	-4.5	40.2*	-7.6	19.1	-2.7
Cc1ccc2c(c1)C(=O)C(=O)N2CCOc1ccccc1	0.9	14.6	-1.6	4.8	37.7*	-7.6	-5.6	-1.3
CC(C)(CNC(=O)c1cccc(S(=O)(=O)N2CCCCC2)c1)N1CCOCC1	-9.5	.	.	.	.	.	.	.
CCOc1ccc(S(=O)(=O)NCCC(=O)N2CCN(C(C)=O)CC2)cc1	-4.9	.	.	.	.	.	.	.
CC(C)C(=O)Nc1nnc(NC(=S)Nc2ccccc2)s1	0.7	-10.9	-2.6	14.3	36.0*	-7.9	33.8*	10.0
Cc1ccc2c(c1Br)/C(=N/N1C(=O)c3ccccc3C1=O)C(=O)N2	2.8	-4.7	-2.9	-1.5	65.3*	-11.0	-33.8	-21.2
O=C1CNC(=O)/C(=C\c2ccccc2)N1	-2.9	-2.8	2.8	-10.5	10.1	-2.0	.	.
O=C(NC(=S)Nc1ccc(Cl)cc1)c1ccccc1	-2.7	2.0	-3.2	11.3	9.4	-2.0	.	.
CCOc1ccc(N=C2C(=O)Nc3ccc(C)c(Br)c32)cc1	-2.4	6.9	-4.2	16.6	53.4*	-9.6	83.4*	10.8
COc1ccccc1NC(=O)CN1CCN(c2ccc(Cl)cc2)CC1	-2.4	-4.7	-3.8	9.5	-5.1	1.2	.	.
Cc1ccc(-c2nn(-c3cccc(F)c3)cc2CN(Cc2nccn2C)C(C)C)o1	0.8	-20.3	-4.1	10.5	1.2	-0.2	.	.
O=C1/C(=C/c2ccccc2)Nc2ccccc21	-4.1	16.6	-6.1	3.6	35.9*	-6.9	-25.3	-9.7
Cn1c(N)c(C(=O)COC(=O)C2(c3ccc(Cl)cc3)CCCC2)c(=O)n(C)c1=O	-0.3	-3.8	6.9	-15.2	-6.4	1.3	.	.
SMILES	DAGLB inh	Arr AP2 block	HTR5A ag	HTR5A inv ctr	MOR-DOR inv ag	OPRM1-OPRD1 ag	OPRM1-D1 inv cf	HTR5A inv ctr2
O=C1[C@@H](Oc2ccccc2)[C@@H](c2ccccc2)N1c1ccccc1	-3.4	-13.7	1.9	-7.0	-15.9	3.6	.	.
COc1cc(OCc2ccccc2)c(CC(=O)O)c([N+](=O)[O-])c1	-12.7	.	.	.	.	.	.	.
COc1ccc(C#Cc2cnc3c(c2)C(=O)N([C@H](C)CO)C[C@@H](C)[C@H](CN(C)C(=O)CN(C)C)O3)cc1	-0.4	.	.	.	.	.	.	.
CCC(=O)OCCNc1cc(Sc2nc3ccccc3[nH]2)c2nonc2c1[N+](=O)[O-]	-0.4	7.9	-9.7	-8.9	43.0*	-8.3	-10.1	-8.5
CC(C)(C)OC(=O)N1CCC[C@H]1C(=O)Nc1ccc(Br)cc1	-1.6	3.1	0.2	-0.6	7.0	-1.6	.	.
COc1cccc(N2CCN(C(=O)c3ccc(OC)c(S(=O)(=O)NC4CC4)c3)CC2)c1	2.1	.	.	.	.	.	.	.
ON(CCc1ccncc1)Cc1ccccc1	-1.6	-8.4	-1.1	3.9	44.0*	-8.3	4.4	-22.0
COc1ccc(S(=O)(=O)Nc2cc(C(C)C)c(O)cc2C)cc1	-3.5	1.1	-0.9	-15.1	7.7	-1.4	.	.
O=[N+]([O-])c1c(NCCCO)cc(Sc2nc3ccccc3s2)c2nonc12	-3.0	6.2	-5.0	2.4	34.6*	-6.1	29.9	12.2
C=CCn1c(=O)c(C(=O)Nc2ncccc2C)c(O)c2ccccc21	-0.8	.	.	.	.	.	.	.
CC12CC3(C)CC(C)(C1)CC(C(=O)NCc1ccccn1)(C2)C3	1.0	37.1	3.0	-2.3	5.7	-1.1	.	.
Cn1cccc1C(C#N)c1cccc(F)c1C#N (stereo unspecified)	-2.5	-2.7	-2.7	14.5	36.7*	-7.2	9.4	6.0
CCCC1(C(=O)O)NC(c2cccc(OC)c2O)C2C(=O)N(c3ccccc3)C(=O)C21 (stereo unspecified)	2.8	20.8	0.6	-1.9	6.2	-1.2	.	.
COc1ccc(C(=O)CNc2ccc(C)cc2C)cc1	-4.3	33.0	3.4	-8.9	32.5*	-6.6	70.3*	1.9
O=C(CN1C(=O)C(=O)c2ccccc21)NC1CCCCC1	2.6	6.6	-4.7	12.4	47.5*	-9.6	47.5*	18.8
CC1=C(C(=O)N2CCOCC2)CC(CC(=O)NC2CCCCC2)C(=O)N1Cc1ccccc1 (stereo unspecified)	-0.8	.	.	.	.	.	.	.
CCOC(=O)c1ccccc1OC(=O)NNc1ccccc1	1.9	7.9	-6.0	21.5	37.4*	-7.1	-18.1	-5.8
Cc1c(C(=O)NC(=S)Nc2cccnc2)cccc1[N+](=O)[O-]	-2.9	-22.6	0.2	30.6	34.9*	-6.5	-201.2	-39.1
O=C(Cc1ccccc1)NN1C(=O)C2C3C=CC(C3)C2C1=O (stereo unspecified)	0.2	2.9	-4.0	11.1	13.2	-2.4	.	.
CC(C)(C)OC(=O)C[C@@H]1C/C=C\C[C@@H](CC(=O)N(CCO)Cc2ccccc2)C(=O)NC[C@@H](c2ccccc2)OC1=O	-3.2	4.7	-2.6	17.8	29.3	-6.4	.	.
O=C(Nc1ccc(N2CCOCC2)cc1N1CCOCC1)c1ccc(F)cc1	-2.3	30.3	-2.3	2.2	17.7	-4.5	.	.
